According to ChEMBL document CHEMBL1125539 (J Med Chem, 1992):

Assays:
[1] = Growth inhibition of aerobic chinese hamster ovary fibroblast AA8 cell line using an exposure time of 18 hours; assay type: functional, cell-based; settings: Cricetulus griseus, CHO-AA8, 18 h
Summary of the method: (§1)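 Log-phase CHO monolayers in 96-well trays seeded at 200 (AA8; text prints "A48") or 300 (UV4) cells/well in Alpha MEM + 10% FCS, grown 24 h, then exposed aerobically 18 h to five 2-fold serial dilutions in duplicate.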

[2] = Growth inhibition of aerobic chinese hamster ovary fibroblast UV4 cells using an exposure time of 18 hours; assay type: functional, cell-based; settings: Cricetulus griseus, UV4, 18 h; summary of the method: as §1
Cricetulus griseus = species on record: Cricetulus griseus; experiment: Hypersensitivity factor was defined as the ratio of IC50(AA8) to IC50(UV4); assay type: functional
[3] = Hypoxic selectivity was measured as product of concentration and exposure time needed to reduce cell survival to 10% of control using UV4 cells at 10e6 /mL in the clonogenic assay; assay type: functional, Cricetulus griseus
Summary of the method: (§2)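 Magnetically stirred 10-mL suspensions of late-log UV4 cells (10^6/mL), gassed continuously with 5% CO2 in air or N2. Cells and drug in medium pre-equilibrated 60 min under that gas before mixing. Samples removed periodically up to 8 h for clonogenic survival. CT10 = concentration (μM) × time (h) for 10% survival; ratio = CT10(air)/CT10(N2), using concentrations giving similar kill rates.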

[4] = CT10 ratio defined as ratio of CT10 (air) to that of CT10 (nitrogen)); assay type: functional; summary of the method: as §2

SMILES | IC50 [1] | IC50 [2] | HF (Cricetulus griseus) | CT10 [3] | CT10 ratio [4]
O=[N+]([O-])c1ccc(N(CCO)CCO)cc1 | 3200 µM | 2950 µM | 1.1 | – | –
O=C(c1cc(N(CCCl)CCCl)c([N+](=O)[O-])cc1[N+](=O)[O-])N1CCOCC1 | 260 µM | 12 µM | 23 | 156 µM·h | 1.3 air/N2
CN(C)CCNC(=O)c1cc(N(CCO)CCO)ccc1[N+](=O)[O-] | 13200 µM | 8000 µM | 1.6 | 11300 µM·h | 0.95 air/N2
CN(C)CCNC(=O)c1cccc(N(CCCl)CCCl)c1 | 11 µM | 0.27 µM | 44 | – | –
CN(C)CCNC(=O)c1cc([N+](=O)[O-])ccc1N(CCCl)CCCl | 208 µM | 5.7 µM | 40 | 78 µM·h | 1.5 air/N2
O=C(c1cc(N(CCCl)CCCl)ccc1[N+](=O)[O-])N1CCOCC1 | 243 µM | 15 µM | 19 | 450 µM·h | 1 air/N2
O=C(c1cc(N2CC2)c([N+](=O)[O-])cc1[N+](=O)[O-])N1CCOCC1 | 690 µM | 2.7 µM | 330 | 50 µM·h | 1.7 air/N2
NC(=O)c1cc(N2CC2)c([N+](=O)[O-])cc1[N+](=O)[O-] [TRETAZICAR] | 560 µM | 11.7 µM | 50 | – | 3.6 air/N2
CN(C)CCNC(=O)c1cc(N(CCCl)CCCl)ccc1[N+](=O)[O-] | 1140 µM | 72 µM | 12 | 465 µM·h | 2.3 air/N2
O=C(c1cc([N+](=O)[O-])ccc1N(CCCl)CCCl)N1CCOCC1 | > 500 µM | 68 µM | > 7 | 2325 µM·h | 1.15 air/N2
NC(=O)c1cc(N(CCCl)CCCl)c([N+](=O)[O-])cc1[N+](=O)[O-] | 470 µM | 108 µM | 6.8 | 2700 µM·h | 60 air/N2
O=C(c1cc(N(CCO)CCO)c([N+](=O)[O-])cc1[N+](=O)[O-])N1CCOCC1 | 2950 µM | 2600 µM | 1.1 | – | –
CN(C)CCNC(=O)c1cc(N(CCO)CCO)c([N+](=O)[O-])cc1[N+](=O)[O-] | 4110 µM | 3100 µM | 1.4 | – | –
CN(C)CCNC(=O)c1cc([N+](=O)[O-])ccc1N(CCO)CCO | 6700 µM | 4000 µM | 1.1 | – | –
O=C(c1cc(N(CCO)CCO)ccc1[N+](=O)[O-])N1CCOCC1 | 11200 µM | 9200 µM | 1 | – | –
CN(C)CCNC(=O)c1cc(N(CCCl)CCCl)c([N+](=O)[O-])cc1[N+](=O)[O-] | 260 µM | 68 µM | 4.2 | 1080 µM·h | 70 air/N2
O=C(c1cc([N+](=O)[O-])ccc1N(CCO)CCO)N1CCOCC1 | 10400 µM | 8400 µM | 1.3 | – | –
O=[N+]([O-])c1ccc(N(CCO)CCO)c([N+](=O)[O-])c1 | 295 µM | 280 µM | 0.9 | – | –
NC(=O)c1cc(N(CCO)CCO)c([N+](=O)[O-])cc1[N+](=O)[O-] | 6200 µM | 5900 µM | 1.1 | >35000 µM·h | –
